Results as given in ChEMBL document CHEMBL1146111, “Factor VIIa inhibitors: chemical optimization, preclinical pharmacokinetics, pharmacodynamics, and efficacy in an arterial baboon thrombosis model” (Bioorg Med Chem Lett, 2006).

How the values were obtained:
[1] = target: T1, Coagulation factor VII/tissue factor (Homo sapiens) (UniProt P08709+P13726); test: Selectivity for fVIIa/TF complex over fXa; format: protein-complex assay
Outline: (§1)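 Ki ratios; fXa and thrombin assays pH 7.4, fVIIa assay with 7 nM fVIIa, 11 nM relipidated tissue factor, 5 mM CaCl2 and substrate CH3SO2-D-CHA-But-Arg-pNA.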

[2] = target: T1, Coagulation factor VII/tissue factor (Homo sapiens); test: Selectivity for fVIIa/TF complex over fIIa; format: protein-complex assay; outline: as §1
[3] = target: T1, Coagulation factor VII/tissue factor (Homo sapiens); test: Anticoagulant potency in human plasma as measured by prothrombin time; format: functional, cell-free
Outline: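 Clotting assay in human plasma on a coagulation analyzer run per manufacturer's instructions; concentration doubling prothrombin time reported.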

Coagulation factor VII = target: T2, Coagulation factor VII (Homo sapiens, UniProt P08709); test: Binding affinity to F7a/TF complex; format: protein-complex assay
T2 sequence (P08709 whole entry): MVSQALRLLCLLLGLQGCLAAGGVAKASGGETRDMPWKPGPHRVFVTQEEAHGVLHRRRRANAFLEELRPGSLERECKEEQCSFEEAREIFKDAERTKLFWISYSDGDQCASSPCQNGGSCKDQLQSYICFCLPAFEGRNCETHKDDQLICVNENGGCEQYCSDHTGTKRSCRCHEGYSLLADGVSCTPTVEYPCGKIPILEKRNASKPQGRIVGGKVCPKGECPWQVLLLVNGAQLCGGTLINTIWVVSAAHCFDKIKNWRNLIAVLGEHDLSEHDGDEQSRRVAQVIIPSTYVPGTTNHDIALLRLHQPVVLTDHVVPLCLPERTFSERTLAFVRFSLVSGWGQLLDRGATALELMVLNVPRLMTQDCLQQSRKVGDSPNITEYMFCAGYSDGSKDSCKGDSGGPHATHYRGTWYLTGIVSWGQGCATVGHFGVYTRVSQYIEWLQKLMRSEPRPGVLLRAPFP

| Compound | Ratio Ki [1] | Ratio Ki [2] | 2PT [3] [µM] | Ki (Coagulation factor VII) [µM] |
| --- | --- | --- | --- | --- |
| N=C(N)c1ccc2[nH]c(-c3cc(C(CC(=O)O)C(=O)O)cc(-c4cc(F)ccc4O)c3O)nc2c1 (centres undefined) | 1800 | 55500 | 10.2 |  |
| N=C(N)c1ccc2nc(-c3cc(C(CC(=O)O)C(=O)O)cc(-c4cc(CC(=O)O)ccc4O)c3O)[nH]c2c1 (centres undefined) |  |  |  | 0.012 |
| N=C(N)c1ccc2[nH]c(-c3cc(C(CC(=O)O)C(=O)O)cc(-c4cc(CN)ccc4O)c3O)nc2c1 (centres undefined) | 510 | 4200 | 2.9 | 0.035 |
| N=C(N)c1ccc2[nH]c(-c3cc(C(CC(=O)O)C(=O)O)cc(-c4cc(CC(=O)O)ccc4O)c3O)nc2c1 (centres undefined) | 125 | 12500 | 6.2 |  |
| N=C(N)c1ccc2[nH]c(-c3cc(C(CC(=O)O)C(=O)O)cc(-c4cc(C(N)=O)ccc4O)c3O)nc2c1 (centres undefined) | 1100 | 10700 | 3.6 | 0.014 |
| N=C(N)c1ccc2[nH]c(-c3cc(C(CC(=O)O)C(=O)O)cc(-c4cc(CCC(=O)O)ccc4O)c3O)nc2c1 (centres undefined) | 350 | 11500 | 5.4 | 0.013 |
